Drawing on ChEMBL document CHEMBL4382192, “Discovery of a potent dual ALK and EGFR T790M inhibitor” (Eur J Med Chem, 2017), this text covers Activity, concentration and IC50 for 1 compound.

The target of series [1] is Serine/threonine-protein kinase PRP4 homolog (Homo sapiens) (UniProt Q13523). As to the kind of experiment: Binding affinity to wild-type human partial length PRP4 (D657 to I1007 residues) expressed in bacterial expression system assessed as residual binding level at 1 uM by Kinomescan method relative to control.
Series [2] concerns the target Vascular endothelial growth factor receptor 3 (Homo sapiens) (UniProt P35916). As to the kind of experiment: Binding affinity to wild-type human partial length FLT4 (E821 to E1196 residues) expressed in bacterial expression system assessed as residual binding level at 1 uM by Kinomescan method relative to control.
The target in series [3] is Microtubule-associated serine/threonine-protein kinase 1 (Homo sapiens) (UniProt Q9Y2H9). As to the kind of experiment: Binding affinity to wild-type human partial length MAST1 (S346 to V730 residues) expressed in mammalian expression system assessed as residual binding level at 1 uM by Kinomescan method relative to control.
The target in series [4] is Tyrosine-protein kinase Fgr (Homo sapiens) (UniProt P09769). As to the kind of experiment: Binding affinity to wild-type human partial length FGR (L233 to T529 residues) expressed in bacterial expression system assessed as residual binding level at 1 uM by Kinomescan method relative to control.
The target in series [5] is Myotonin-protein kinase (Homo sapiens) (UniProt Q09013). Nature of the series: Binding affinity to wild-type human partial length DMPK (V47 to V415 residues) expressed in bacterial expression system assessed as residual binding level at 1 uM by Kinomescan method relative to control.
For series [6], the target named is Mitogen-activated protein kinase kinase kinase 1 (Homo sapiens) (UniProt Q13233). As to the kind of experiment: Binding affinity to wild-type human partial length MAP3K1 (L1202 to W1512 residues) expressed in mammalian expression system assessed as residual binding level at 1 uM by Kinomescan method relative to control.
Mitogen-activated protein kinase kinase kinase 1 (Homo sapiens), sequence (Q13233 whole entry, the tested form may be a part): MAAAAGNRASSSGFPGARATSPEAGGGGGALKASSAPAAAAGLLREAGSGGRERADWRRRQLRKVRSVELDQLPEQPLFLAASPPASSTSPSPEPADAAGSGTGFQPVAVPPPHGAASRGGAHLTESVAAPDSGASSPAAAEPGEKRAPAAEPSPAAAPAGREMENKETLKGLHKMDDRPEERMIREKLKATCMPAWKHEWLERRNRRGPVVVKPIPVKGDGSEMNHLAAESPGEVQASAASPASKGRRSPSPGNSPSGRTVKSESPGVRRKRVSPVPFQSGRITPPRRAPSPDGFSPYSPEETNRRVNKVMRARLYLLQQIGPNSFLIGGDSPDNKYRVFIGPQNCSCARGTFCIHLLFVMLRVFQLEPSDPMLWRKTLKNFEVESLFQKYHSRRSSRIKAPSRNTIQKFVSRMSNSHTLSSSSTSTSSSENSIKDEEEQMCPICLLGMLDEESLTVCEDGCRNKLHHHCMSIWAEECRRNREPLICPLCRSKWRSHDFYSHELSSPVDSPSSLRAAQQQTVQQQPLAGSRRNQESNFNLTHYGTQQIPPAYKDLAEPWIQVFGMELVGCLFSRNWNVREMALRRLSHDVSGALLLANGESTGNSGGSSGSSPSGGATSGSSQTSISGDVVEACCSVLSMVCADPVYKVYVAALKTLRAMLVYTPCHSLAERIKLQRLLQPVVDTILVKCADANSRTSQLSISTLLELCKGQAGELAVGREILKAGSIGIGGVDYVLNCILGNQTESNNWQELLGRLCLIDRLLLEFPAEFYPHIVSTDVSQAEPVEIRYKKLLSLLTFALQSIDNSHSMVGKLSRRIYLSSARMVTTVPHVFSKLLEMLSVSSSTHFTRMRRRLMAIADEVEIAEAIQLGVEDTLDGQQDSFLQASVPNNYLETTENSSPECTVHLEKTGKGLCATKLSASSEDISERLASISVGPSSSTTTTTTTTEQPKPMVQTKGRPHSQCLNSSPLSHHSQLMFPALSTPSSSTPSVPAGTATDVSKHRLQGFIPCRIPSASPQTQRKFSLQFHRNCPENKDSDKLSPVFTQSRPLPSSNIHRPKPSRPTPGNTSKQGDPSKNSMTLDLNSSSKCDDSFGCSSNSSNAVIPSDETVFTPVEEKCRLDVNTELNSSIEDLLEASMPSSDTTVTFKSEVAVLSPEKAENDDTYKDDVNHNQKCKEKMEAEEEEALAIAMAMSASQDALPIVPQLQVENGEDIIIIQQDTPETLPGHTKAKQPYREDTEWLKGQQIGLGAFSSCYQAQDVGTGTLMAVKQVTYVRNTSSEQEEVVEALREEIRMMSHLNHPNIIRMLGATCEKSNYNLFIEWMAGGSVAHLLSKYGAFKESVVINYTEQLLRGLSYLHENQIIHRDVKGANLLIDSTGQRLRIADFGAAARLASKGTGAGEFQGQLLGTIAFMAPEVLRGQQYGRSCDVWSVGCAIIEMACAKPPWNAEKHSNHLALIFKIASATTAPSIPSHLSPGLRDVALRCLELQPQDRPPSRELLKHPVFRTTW
The test system of series [7] is Mycobacterium tuberculosis. Nature of the series: Binding affinity to wild-type Mycobacterium tuberculosis partial length PKNB (M1 to G279 residues) expressed in mammalian expression system assessed as residual binding level at 1 uM by Kinomescan method relative to control. An outline of the steps:
(§1)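 Kinome-wide selectivity panel run by the KINOMEscan method, with the test compound at a single concentration of 1 μM. Wild-type and mutant kinases were profiled in the same screen.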

For series [8], the target named is Cyclin-dependent kinase 16 (Homo sapiens) (UniProt Q00536). Nature of the series: Binding affinity to wild-type human partial length PCTK1 (G160 to A474 residues) expressed in mammalian expression system assessed as residual binding level at 1 uM by Kinomescan method relative to control.
Series [9] can be described thus: Drug uptake in mouse lung at 10 mg/kg, po after 2 hrs. The format is ADME, organism-based. To be noted: read-out: Drug uptake.
In series [10] the target is Serine/threonine-protein kinase tousled-like 2 (Homo sapiens) (UniProt Q86UE8). As to the kind of experiment: Binding affinity to wild-type human partial length TLK2 (E424 to N749 residues) expressed in bacterial expression system assessed as residual binding level at 1 uM by Kinomescan method relative to control.
For series [11], the target named is Serine/threonine-protein kinase ICK (Homo sapiens) (UniProt Q9UPZ9). Nature of the series: Binding affinity to wild-type human partial length ICK (M1 to P314 residues) expressed in mammalian expression system assessed as residual binding level at 1 uM by Kinomescan method relative to control.
For series [12], the system named is Phosphatidylinositol 4,5-bisphosphate 3-kinase catalytic subunit alpha isoform (Homo sapiens), P42336 [E545A]. Nature of the series: Binding affinity to human partial length PIK3CA E545A mutant (R108 to N1068 residues) expressed in mammalian expression system assessed as residual binding level at 1 uM by Kinomescan method relative to control.
Series [13] addresses Serine/threonine-protein kinase DCLK2 (Homo sapiens) (UniProt Q8N568). As to the kind of experiment: Binding affinity to wild-type human partial length DCAMKL2 (K273 to V664 residues) expressed in bacterial expression system assessed as residual binding level at 1 uM by Kinomescan method relative to control.
The target in series [14] is Death-associated protein kinase 3 (Homo sapiens) (UniProt O43293). Nature of the series: Binding affinity to wild-type human partial length DAPK3 (M1 to A277 residues) expressed in bacterial expression system assessed as residual binding level at 1 uM by Kinomescan method relative to control.
In series [15] the target is Dual specificity mitogen-activated protein kinase kinase 7 (Homo sapiens) (UniProt O14733). As to the kind of experiment: Binding affinity to wild-type human full length MKK7 (M1 to R419 residues) expressed in mammalian expression system assessed as residual binding level at 1 uM by Kinomescan method relative to control. Put shortly:
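Single-point kinome-wide KINOMEscan binding panel, test compound at 1 μM, run by the provider's standard protocol.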

For series [16], the target named is Mitogen-activated protein kinase kinase kinase 20 (Homo sapiens) (UniProt Q9NYL2). As to the kind of experiment: Binding affinity to wild-type human partial length ZAK (M1 to L331 residues) expressed in bacterial expression system assessed as residual binding level at 1 uM by Kinomescan method relative to control.
Mitogen-activated protein kinase kinase kinase 20 (Homo sapiens), sequence (Q9NYL2 2-800 limits assumed): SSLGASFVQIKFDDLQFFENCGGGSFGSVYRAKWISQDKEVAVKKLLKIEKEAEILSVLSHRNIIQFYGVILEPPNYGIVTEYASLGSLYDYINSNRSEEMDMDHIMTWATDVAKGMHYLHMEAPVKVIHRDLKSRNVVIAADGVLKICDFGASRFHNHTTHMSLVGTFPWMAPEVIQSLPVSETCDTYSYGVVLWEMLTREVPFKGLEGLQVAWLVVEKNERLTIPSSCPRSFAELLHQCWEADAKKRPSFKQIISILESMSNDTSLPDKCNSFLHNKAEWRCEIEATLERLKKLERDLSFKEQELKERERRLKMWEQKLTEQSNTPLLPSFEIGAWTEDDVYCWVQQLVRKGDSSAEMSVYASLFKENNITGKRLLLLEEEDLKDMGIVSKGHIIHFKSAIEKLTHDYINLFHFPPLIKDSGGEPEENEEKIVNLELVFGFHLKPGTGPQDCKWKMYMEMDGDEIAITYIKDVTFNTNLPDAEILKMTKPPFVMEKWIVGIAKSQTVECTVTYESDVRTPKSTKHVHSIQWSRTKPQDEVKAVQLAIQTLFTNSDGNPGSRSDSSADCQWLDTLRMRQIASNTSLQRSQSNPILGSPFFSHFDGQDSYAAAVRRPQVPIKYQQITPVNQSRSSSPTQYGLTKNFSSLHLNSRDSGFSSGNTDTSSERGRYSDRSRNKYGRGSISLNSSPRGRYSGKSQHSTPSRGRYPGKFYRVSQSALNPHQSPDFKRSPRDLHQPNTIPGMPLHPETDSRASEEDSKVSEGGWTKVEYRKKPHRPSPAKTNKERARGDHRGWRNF
The target in series [17] is Cyclin-dependent kinase 2 (Homo sapiens) (UniProt P24941). As to the kind of experiment: Binding affinity to wild-type human full length CDK2 (M1 to L298 residues) expressed in bacterial expression system assessed as residual binding level at 1 uM by Kinomescan method relative to control.
In series [18] the target is Insulin receptor (Homo sapiens, UniProt P06213). As to the kind of experiment: Inhibition of recombinant His-tagged human InsR (1011 to 1382 residues) expressed in baculovirus expression system by Z-LYTE assay.
Series [19] concerns the target Mitogen-activated protein kinase kinase kinase 7 (Homo sapiens) (UniProt O43318). Nature of the series: Binding affinity to wild-type human partial length TAK1 (M1 to Q303 residues) expressed in mammalian expression system assessed as residual binding level at 1 uM by Kinomescan method relative to control.
The target in series [20] is Cyclin-dependent kinase 2 homolog (Plasmodium falciparum (isolate 3D7)) (UniProt P61075). As to the kind of experiment: Binding affinity to wild-type Plasmodium falciparum full length PK5 (M1 to N288 residues) expressed in mammalian expression system assessed as residual binding level at 1 uM by Kinomescan method relative to control. Put shortly: as §1
Cyclin-dependent kinase 2 homolog (Plasmodium falciparum (isolate 3D7)), sequence (P61075 whole entry, the tested form may be a part): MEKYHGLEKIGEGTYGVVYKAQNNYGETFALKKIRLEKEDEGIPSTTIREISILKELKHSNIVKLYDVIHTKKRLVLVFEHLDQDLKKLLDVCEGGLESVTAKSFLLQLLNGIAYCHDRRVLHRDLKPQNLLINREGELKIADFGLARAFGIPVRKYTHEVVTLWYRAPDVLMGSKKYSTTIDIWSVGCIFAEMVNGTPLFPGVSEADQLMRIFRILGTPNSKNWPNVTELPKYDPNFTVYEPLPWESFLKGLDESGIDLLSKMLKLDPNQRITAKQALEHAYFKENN
Series [21] addresses Serine/threonine-protein kinase TNNI3K (Homo sapiens) (UniProt Q59H18). Nature of the series: Binding affinity to wild-type human full length TNNI3K (M1 to S835 residues) expressed in bacterial expression system assessed as residual binding level at 1 uM by Kinomescan method relative to control.
Series [22] has as its target Serine/threonine-protein kinase PLK4 (Homo sapiens) (UniProt O00444). Nature of the series: Binding affinity to wild-type human partial length PLK4 (M1 to S273 residues) expressed in mammalian expression system assessed as residual binding level at 1 uM by Kinomescan method relative to control.
Series [23] concerns the target Serine/threonine-protein kinase WNK2 (Homo sapiens) (UniProt Q9Y3S1). Nature of the series: Binding affinity to wild-type human partial length WNK2 (V47 to D482 residues) expressed in mammalian expression system assessed as residual binding level at 1 uM by Kinomescan method relative to control.
Series [24] deals with Serine/threonine-protein kinase SIK3 (Homo sapiens) (UniProt Q9Y2K2). As to the kind of experiment: Binding affinity to wild-type human partial length QSK (A90 to L395 residues) expressed in mammalian expression system assessed as residual binding level at 1 uM by Kinomescan method relative to control.

Serine/threonine-protein kinase TNNI3K (Homo sapiens), sequence (Q59H18 whole entry, the tested form may be a part): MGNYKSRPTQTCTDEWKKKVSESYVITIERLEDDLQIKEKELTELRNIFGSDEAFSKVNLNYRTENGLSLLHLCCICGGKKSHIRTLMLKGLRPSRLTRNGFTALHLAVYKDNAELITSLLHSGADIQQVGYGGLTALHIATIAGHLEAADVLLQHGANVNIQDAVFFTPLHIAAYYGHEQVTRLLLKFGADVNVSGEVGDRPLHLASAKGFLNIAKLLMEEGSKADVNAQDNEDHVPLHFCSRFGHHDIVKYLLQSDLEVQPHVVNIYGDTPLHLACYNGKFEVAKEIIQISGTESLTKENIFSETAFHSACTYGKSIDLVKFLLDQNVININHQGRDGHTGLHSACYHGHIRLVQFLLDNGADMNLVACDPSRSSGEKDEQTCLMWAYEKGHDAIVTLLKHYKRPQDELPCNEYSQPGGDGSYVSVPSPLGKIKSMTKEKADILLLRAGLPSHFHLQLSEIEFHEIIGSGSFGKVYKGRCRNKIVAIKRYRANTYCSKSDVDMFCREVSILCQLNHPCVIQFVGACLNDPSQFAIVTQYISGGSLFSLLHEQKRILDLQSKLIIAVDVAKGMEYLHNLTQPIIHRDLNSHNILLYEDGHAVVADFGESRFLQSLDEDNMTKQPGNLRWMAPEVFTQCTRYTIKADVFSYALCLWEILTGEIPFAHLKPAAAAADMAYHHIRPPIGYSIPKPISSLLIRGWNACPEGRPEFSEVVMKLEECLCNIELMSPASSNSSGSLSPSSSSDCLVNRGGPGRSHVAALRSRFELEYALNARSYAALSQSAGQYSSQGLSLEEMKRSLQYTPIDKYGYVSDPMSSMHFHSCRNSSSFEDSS
Mitogen-activated protein kinase kinase kinase 7 (Homo sapiens), sequence (O43318 whole entry, the tested form may be a part): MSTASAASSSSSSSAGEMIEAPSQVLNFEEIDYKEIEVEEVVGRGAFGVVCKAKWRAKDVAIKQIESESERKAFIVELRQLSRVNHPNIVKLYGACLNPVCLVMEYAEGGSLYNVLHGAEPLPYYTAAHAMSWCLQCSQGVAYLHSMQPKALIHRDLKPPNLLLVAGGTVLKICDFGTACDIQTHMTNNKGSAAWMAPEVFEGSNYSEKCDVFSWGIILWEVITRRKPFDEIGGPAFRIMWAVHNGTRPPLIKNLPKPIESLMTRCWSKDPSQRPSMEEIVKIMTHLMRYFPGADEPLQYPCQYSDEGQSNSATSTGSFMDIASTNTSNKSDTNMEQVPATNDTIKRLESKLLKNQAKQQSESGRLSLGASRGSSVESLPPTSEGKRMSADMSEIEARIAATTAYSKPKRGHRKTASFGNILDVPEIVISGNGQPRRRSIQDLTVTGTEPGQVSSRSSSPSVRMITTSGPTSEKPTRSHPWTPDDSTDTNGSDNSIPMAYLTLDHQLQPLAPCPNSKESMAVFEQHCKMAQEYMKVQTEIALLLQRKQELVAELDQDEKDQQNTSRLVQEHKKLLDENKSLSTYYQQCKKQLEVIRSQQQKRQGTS
Serine/threonine-protein kinase PLK4 (Homo sapiens), sequence (O00444 whole entry, the tested form may be a part): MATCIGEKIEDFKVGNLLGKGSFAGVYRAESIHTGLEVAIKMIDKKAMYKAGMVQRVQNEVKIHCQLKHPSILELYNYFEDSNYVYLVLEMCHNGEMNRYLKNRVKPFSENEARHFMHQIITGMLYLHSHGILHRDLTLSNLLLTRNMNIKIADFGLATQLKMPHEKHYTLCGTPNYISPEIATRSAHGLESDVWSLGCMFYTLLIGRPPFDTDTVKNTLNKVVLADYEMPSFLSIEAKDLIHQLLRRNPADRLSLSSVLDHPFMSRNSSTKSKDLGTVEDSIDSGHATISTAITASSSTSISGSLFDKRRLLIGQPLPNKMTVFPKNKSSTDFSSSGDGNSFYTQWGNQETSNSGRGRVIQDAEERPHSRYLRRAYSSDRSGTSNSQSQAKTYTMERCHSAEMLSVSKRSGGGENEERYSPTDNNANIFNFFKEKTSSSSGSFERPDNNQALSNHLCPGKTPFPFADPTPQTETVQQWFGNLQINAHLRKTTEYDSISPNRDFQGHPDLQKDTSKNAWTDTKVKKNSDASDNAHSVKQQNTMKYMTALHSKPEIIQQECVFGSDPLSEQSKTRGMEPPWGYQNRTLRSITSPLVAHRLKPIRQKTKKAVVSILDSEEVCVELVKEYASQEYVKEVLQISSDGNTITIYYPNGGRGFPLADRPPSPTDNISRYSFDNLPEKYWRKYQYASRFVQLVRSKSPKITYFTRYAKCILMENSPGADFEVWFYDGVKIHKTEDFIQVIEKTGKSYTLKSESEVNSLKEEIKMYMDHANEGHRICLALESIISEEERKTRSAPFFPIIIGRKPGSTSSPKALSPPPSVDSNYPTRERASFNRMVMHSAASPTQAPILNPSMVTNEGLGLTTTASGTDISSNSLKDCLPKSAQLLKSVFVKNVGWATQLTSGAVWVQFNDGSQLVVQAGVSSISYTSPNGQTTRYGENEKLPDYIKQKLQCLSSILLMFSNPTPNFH

One may read the IC50 as the concentration at which inhibition is half-maximal. Turning to `C=CC(=O)Nc1cc(Nc2ncc(Cl)c(Nc3ccccc3S(=O)(=O)C(C)C)n2)c(OC)cc1N(C)CCN(C)C`, the Activity in series [1] amounted to 82%; in [2], 36%; in [3] it was 3.2%; in series [4], 57%; in series [5] it was 91%; in series [6] it was 84%. For the same compound, the Activity was 50% in series [7]; 91% in [8]; 93% in series [10]; 65% in series [11]; 83% in series [12]; 14% in series [13]. The Activity in series [14] turned out to be 39%; in series [15], 77%; in series [16] it was 86%; in [17], 83%; in [19], 35%; in series [20], 91%. For the same compound, the Activity in series [21] was 100%; in series [22], 0.35%; in series [23] it was 66%; in series [24], 61%. Also, the concentration at 2 h in series [9] amounted to 4.64 µM. Further, the IC50 in series [18] is 8 nM.
